# Where “and” joins values, the source holds several entries; their conditions need not be identical. Equal entries are not always repeated.
# Test system: HEK-293T
# Assay: Multiplex assay against HEK293T
# Assay type: toxicity, cell-based
# Conditions: human, 12 h, 1 µM, compound concentration 1 uM
# Outline: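 Tubulin, mitochondrial-mass and membrane-permeability phenotypes are per cents of healthy-nucleus cells. Cells were gated by CellPathfinder machine learning into Hoechst high-intensity objects or normal cells, normal cells into healthy, pyknosed or fragmented nuclei, and pyknosed cells into mitotic or apoptotic. Before that, live cells stained at seeding with Hoechst33342, BioTracker Green Microtubule Cytoskeleton Dye, MitoTracker Red and Annexin V Alexa Fluor 680 were imaged on a CQ1 microscope at 37°C and 5% CO2 after compound addition.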
SMILES,Population Apoptotic (%),Population Fragmented Nuclei (%),Population Healthy Nuclei (%),Population Hoechst High Intensity Objects (%),Population Membrane Permeable-Phenotype (%),Population Mitochondria Different-Phenotype (%),Population Mitotic Cells (%),Population Normal (%),Population Pyknosed Nuclei (%),Population Tubulin-Different-Phenotype (%)
CN(C)CCCc1cc(C(=O)Nc2ccc(-c3ccncc3)cc2)ccc1O.Cl.Cl,27% and 37%,5%,79% and 82%,9% and 8%,0%,48% and 58%,72% and 62%,90% and 91%,14% and 11%,37% and 14%
CC(F)(F)CN1CCOc2c(nn(-c3ccccc3Cl)c2-c2ccc(Cl)cc2)C1=O,29% and 64%,–,77% and 78%,–,0%,43% and 53%,70% and 35%,93% and 91%,12% and 16%,–
COc1ccc2c(c1)C(C(=O)N(Cc1ccc(N(C)C)cc1)c1ccc(C(C)C)cc1)CCC2.Cl (stereo not drawn),30% and 43%,6% and 5%,80% and 79%,7% and 4%,0%,39% and 61%,70% and 56%,92% and 95%,13% and 14%,27% and 23%
CCCCC(=O)N(Cc1ccc(-c2ccccc2-c2nnn[nH]2)cc1)[C@H](C(=O)O)C(C)C,44% and 40%,7% and 6%,80% and 74%,9% and 11%,0%,36% and 49%,55% and 59%,90% and 88%,12% and 18%,16% and 21%

# Same assay, conditions: human, 12 h, 1 µM, compound concentration 1 uM
row,SMILES,Total Cell Count
1,CN(C)CCCc1cc(C(=O)Nc2ccc(-c3ccncc3)cc2)ccc1O.Cl.Cl,358 and 367
2,CC(F)(F)CN1CCOc2c(nn(-c3ccccc3Cl)c2-c2ccc(Cl)cc2)C1=O,397 and 369
3,COc1ccc2c(c1)C(C(=O)N(Cc1ccc(N(C)C)cc1)c1ccc(C(C)C)cc1)CCC2.Cl (stereo not drawn),413 and 330
4,CCCCC(=O)N(Cc1ccc(-c2ccccc2-c2nnn[nH]2)cc1)[C@H](C(=O)O)C(C)C,469 and 290

# Same assay, conditions: human, 12 h, 10 µM, compound concentration 10 uM
SMILES,Population Apoptotic (%),Population Fragmented Nuclei (%),Population Healthy Nuclei (%),Population Hoechst High Intensity Objects (%),Population Membrane Permeable-Phenotype (%),Population Mitochondria Different-Phenotype (%),Population Mitotic Cells (%),Population Normal (%),Population Pyknosed Nuclei (%),Population Tubulin-Different-Phenotype (%)
CN(C)CCCc1cc(C(=O)Nc2ccc(-c3ccncc3)cc2)ccc1O.Cl.Cl,31% and 60%,10% and 11%,81% and 77%,6% and 9%,0% and 2%,49% and 63%,68% and 39%,93% and 90%,7% and 11%,33%
CC(F)(F)CN1CCOc2c(nn(-c3ccccc3Cl)c2-c2ccc(Cl)cc2)C1=O,57% and 43%,–,73% and 75%,–,0%,78% and 84%,42% and 56%,89% and 94%,22% and 18%,–
COc1ccc2c(c1)C(C(=O)N(Cc1ccc(N(C)C)cc1)c1ccc(C(C)C)cc1)CCC2.Cl (stereo not drawn),60% and 63%,9% and 4%,78% and 77%,10% and 6%,0%,60% and 75%,39% and 36%,89% and 93%,11% and 17%,64% and 57%
CCCCC(=O)N(Cc1ccc(-c2ccccc2-c2nnn[nH]2)cc1)[C@H](C(=O)O)C(C)C,21% and 51%,7% and 5%,83% and 81%,5% and 10%,0%,30% and 63%,78% and 48%,94% and 89%,8% and 13%,19%

# Same assay, conditions: human, 12 h, 10 µM, compound concentration 10 uM
row,SMILES,Total Cell Count
1,CN(C)CCCc1cc(C(=O)Nc2ccc(-c3ccncc3)cc2)ccc1O.Cl.Cl,460 and 391
2,CC(F)(F)CN1CCOc2c(nn(-c3ccccc3Cl)c2-c2ccc(Cl)cc2)C1=O,384 and 397
3,COc1ccc2c(c1)C(C(=O)N(Cc1ccc(N(C)C)cc1)c1ccc(C(C)C)cc1)CCC2.Cl (stereo not drawn),383 and 361
4,CCCCC(=O)N(Cc1ccc(-c2ccccc2-c2nnn[nH]2)cc1)[C@H](C(=O)O)C(C)C,507 and 310

# Same assay, conditions: human, 24 h, 1 µM, compound concentration 1 uM
SMILES,Population Apoptotic (%),Population Fragmented Nuclei (%),Population Healthy Nuclei (%),Population Hoechst High Intensity Objects (%),Population Membrane Permeable-Phenotype (%),Population Mitochondria Different-Phenotype (%),Population Mitotic Cells (%),Population Normal (%),Population Pyknosed Nuclei (%),Population Tubulin-Different-Phenotype (%)
CN(C)CCCc1cc(C(=O)Nc2ccc(-c3ccncc3)cc2)ccc1O.Cl.Cl,25%,11% and 9%,78% and 83%,5%,1% and 0%,26% and 32%,74% and 75%,94%,10% and 6%,21% and 9%
CC(F)(F)CN1CCOc2c(nn(-c3ccccc3Cl)c2-c2ccc(Cl)cc2)C1=O,25% and 43%,–,79% and 84%,–,0%,22% and 31%,74% and 56%,97% and 93%,11% and 8%,–
COc1ccc2c(c1)C(C(=O)N(Cc1ccc(N(C)C)cc1)c1ccc(C(C)C)cc1)CCC2.Cl (stereo not drawn),31% and 60%,9% and 7%,81% and 79%,3% and 6%,0%,20% and 33%,68% and 40%,96% and 93%,8% and 13%,13% and 11%
CCCCC(=O)N(Cc1ccc(-c2ccccc2-c2nnn[nH]2)cc1)[C@H](C(=O)O)C(C)C,30% and 32%,11% and 9%,78% and 82%,5% and 6%,0%,21% and 26%,70% and 67%,94% and 93%,10% and 8%,12%

# Same assay, conditions: human, 24 h, 1 µM, compound concentration 1 uM
row,SMILES,Total Cell Count
1,CN(C)CCCc1cc(C(=O)Nc2ccc(-c3ccncc3)cc2)ccc1O.Cl.Cl,542 and 486
2,CC(F)(F)CN1CCOc2c(nn(-c3ccccc3Cl)c2-c2ccc(Cl)cc2)C1=O,568 and 478
3,COc1ccc2c(c1)C(C(=O)N(Cc1ccc(N(C)C)cc1)c1ccc(C(C)C)cc1)CCC2.Cl (stereo not drawn),567 and 399
4,CCCCC(=O)N(Cc1ccc(-c2ccccc2-c2nnn[nH]2)cc1)[C@H](C(=O)O)C(C)C,630 and 429

# Same assay, conditions: human, 24 h, 10 µM, compound concentration 10 uM
SMILES,Population Apoptotic (%),Population Fragmented Nuclei (%),Population Healthy Nuclei (%),Population Hoechst High Intensity Objects (%),Population Membrane Permeable-Phenotype (%),Population Mitochondria Different-Phenotype (%),Population Mitotic Cells (%),Population Normal (%),Population Pyknosed Nuclei (%),Population Tubulin-Different-Phenotype (%)
CN(C)CCCc1cc(C(=O)Nc2ccc(-c3ccncc3)cc2)ccc1O.Cl.Cl,32% and 47%,12% and 15%,77% and 74%,5% and 15%,0%,38% and 48%,67% and 52%,94% and 84%,9%,23% and 19%
CC(F)(F)CN1CCOc2c(nn(-c3ccccc3Cl)c2-c2ccc(Cl)cc2)C1=O,57% and 41%,–,76% and 80%,–,0%,71% and 79%,42% and 58%,92% and 94%,15%,50%
COc1ccc2c(c1)C(C(=O)N(Cc1ccc(N(C)C)cc1)c1ccc(C(C)C)cc1)CCC2.Cl (stereo not drawn),35% and 45%,9% and 7%,73% and 76%,10% and 6%,1% and 0%,51% and 60%,64% and 55%,89% and 93%,17% and 16%,70% and 60%
CCCCC(=O)N(Cc1ccc(-c2ccccc2-c2nnn[nH]2)cc1)[C@H](C(=O)O)C(C)C,20% and 35%,9%,82%,5% and 7%,0%,19% and 30%,79% and 64%,94% and 92%,7%,11% and 13%

# Same assay, conditions: human, 24 h, 10 µM, compound concentration 10 uM
row,SMILES,Total Cell Count
1,CN(C)CCCc1cc(C(=O)Nc2ccc(-c3ccncc3)cc2)ccc1O.Cl.Cl,588 and 505
2,CC(F)(F)CN1CCOc2c(nn(-c3ccccc3Cl)c2-c2ccc(Cl)cc2)C1=O,450 and 477
3,COc1ccc2c(c1)C(C(=O)N(Cc1ccc(N(C)C)cc1)c1ccc(C(C)C)cc1)CCC2.Cl (stereo not drawn),409 and 389
4,CCCCC(=O)N(Cc1ccc(-c2ccccc2-c2nnn[nH]2)cc1)[C@H](C(=O)O)C(C)C,663 and 420

# Same assay, conditions: human, 48 h, 1 µM, compound concentration 1 uM
SMILES,Population Apoptotic (%),Population Fragmented Nuclei (%),Population Healthy Nuclei (%),Population Hoechst High Intensity Objects (%),Population Membrane Permeable-Phenotype (%),Population Mitochondria Different-Phenotype (%),Population Mitotic Cells (%),Population Normal (%),Population Pyknosed Nuclei (%),Population Tubulin-Different-Phenotype (%)
CN(C)CCCc1cc(C(=O)Nc2ccc(-c3ccncc3)cc2)ccc1O.Cl.Cl,23% and 21%,11% and 16%,81% and 75%,2% and 5%,2% and 1%,19% and 24%,76% and 78%,97% and 94%,6% and 8%,14% and 13%
CC(F)(F)CN1CCOc2c(nn(-c3ccccc3Cl)c2-c2ccc(Cl)cc2)C1=O,22% and 25%,–,77% and 79%,–,1%,14% and 23%,77% and 74%,99% and 97%,7%,8%
COc1ccc2c(c1)C(C(=O)N(Cc1ccc(N(C)C)cc1)c1ccc(C(C)C)cc1)CCC2.Cl (stereo not drawn),20% and 46%,12%,80% and 81%,1% and 4%,1% and 0%,10% and 17%,79% and 53%,98% and 95%,6%,10% and 15%
CCCCC(=O)N(Cc1ccc(-c2ccccc2-c2nnn[nH]2)cc1)[C@H](C(=O)O)C(C)C,18% and 19%,13% and 14%,80% and 79%,2% and 3%,1% and 0%,12% and 16%,81% and 80%,97% and 96%,5% and 6%,7% and 9%

# Same assay, conditions: human, 48 h, 1 µM, compound concentration 1 uM
row,SMILES,Total Cell Count
1,CN(C)CCCc1cc(C(=O)Nc2ccc(-c3ccncc3)cc2)ccc1O.Cl.Cl,814 and 596
2,CC(F)(F)CN1CCOc2c(nn(-c3ccccc3Cl)c2-c2ccc(Cl)cc2)C1=O,1015 and 734
3,COc1ccc2c(c1)C(C(=O)N(Cc1ccc(N(C)C)cc1)c1ccc(C(C)C)cc1)CCC2.Cl (stereo not drawn),968 and 631
4,CCCCC(=O)N(Cc1ccc(-c2ccccc2-c2nnn[nH]2)cc1)[C@H](C(=O)O)C(C)C,1024 and 653

# Same assay, conditions: human, 48 h, 10 µM, compound concentration 10 uM
SMILES,Population Apoptotic (%),Population Fragmented Nuclei (%),Population Healthy Nuclei (%),Population Hoechst High Intensity Objects (%),Population Membrane Permeable-Phenotype (%),Population Mitochondria Different-Phenotype (%),Population Mitotic Cells (%),Population Normal (%),Population Pyknosed Nuclei (%),Population Tubulin-Different-Phenotype (%)
CN(C)CCCc1cc(C(=O)Nc2ccc(-c3ccncc3)cc2)ccc1O.Cl.Cl,29% and 58%,17% and 15%,75% and 76%,5% and 11%,1% and 0%,21% and 35%,70% and 41%,94% and 88%,6% and 7%,13% and 20%
CC(F)(F)CN1CCOc2c(nn(-c3ccccc3Cl)c2-c2ccc(Cl)cc2)C1=O,55% and 35%,–,74% and 78%,–,0%,62% and 68%,44% and 65%,93%,11%,–
COc1ccc2c(c1)C(C(=O)N(Cc1ccc(N(C)C)cc1)c1ccc(C(C)C)cc1)CCC2.Cl (stereo not drawn),59% and 36%,15% and 11%,75% and 79%,9% and 3%,6% and 2%,25% and 24%,40% and 63%,90% and 96%,9% and 8%,53% and 50%
CCCCC(=O)N(Cc1ccc(-c2ccccc2-c2nnn[nH]2)cc1)[C@H](C(=O)O)C(C)C,14% and 15%,14%,81% and 78%,1% and 2%,2% and 0%,8% and 17%,85% and 84%,98% and 97%,3% and 7%,8%

# Same assay, conditions: human, 48 h, 10 µM, compound concentration 10 uM
row,SMILES,Total Cell Count
1,CN(C)CCCc1cc(C(=O)Nc2ccc(-c3ccncc3)cc2)ccc1O.Cl.Cl,883 and 641
2,CC(F)(F)CN1CCOc2c(nn(-c3ccccc3Cl)c2-c2ccc(Cl)cc2)C1=O,540 and 558
3,COc1ccc2c(c1)C(C(=O)N(Cc1ccc(N(C)C)cc1)c1ccc(C(C)C)cc1)CCC2.Cl (stereo not drawn),558 and 482
4,CCCCC(=O)N(Cc1ccc(-c2ccccc2-c2nnn[nH]2)cc1)[C@H](C(=O)O)C(C)C,1205 and 623

# From ChEMBL document CHEMBL5724801, “EUbOPEN Chemogenomics Library - Multiplex” (2024)
